According to ChEMBL document CHEMBL2046296, “Synthesis and antidepressant activity of arylalkanol-piperidine derivatives as triple reuptake inhibitors” (Eur J Med Chem, 2012):

Columns and labels:
[1] = target: 5-hydroxytryptamine receptor 6 (Homo sapiens) (UniProt P50406); test: Displacement of [3H]LSD from human recombinant 5HT6 receptor expressed in HEK293 cells at 10 uM after 60 mins by liquid scintillation counting; assay type: cell-based
Summary of the method: (§1)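 Radioligand binding panel run by a contract lab (CEREP). Percent inhibition of specific radioligand binding was measured at a single primary test concentration of 10.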

[2] = target: T1, Muscarinic acetylcholine receptor M1 (Homo sapiens) (UniProt P11229); test: Displacement of [3H]pirenzepine from human recombinant M1 receptor expressed in CHO cells at 10 uM after 60 mins by liquid scintillation counting; assay type: cell-based; summary of the method: as §1
T1 sequence (whole entry): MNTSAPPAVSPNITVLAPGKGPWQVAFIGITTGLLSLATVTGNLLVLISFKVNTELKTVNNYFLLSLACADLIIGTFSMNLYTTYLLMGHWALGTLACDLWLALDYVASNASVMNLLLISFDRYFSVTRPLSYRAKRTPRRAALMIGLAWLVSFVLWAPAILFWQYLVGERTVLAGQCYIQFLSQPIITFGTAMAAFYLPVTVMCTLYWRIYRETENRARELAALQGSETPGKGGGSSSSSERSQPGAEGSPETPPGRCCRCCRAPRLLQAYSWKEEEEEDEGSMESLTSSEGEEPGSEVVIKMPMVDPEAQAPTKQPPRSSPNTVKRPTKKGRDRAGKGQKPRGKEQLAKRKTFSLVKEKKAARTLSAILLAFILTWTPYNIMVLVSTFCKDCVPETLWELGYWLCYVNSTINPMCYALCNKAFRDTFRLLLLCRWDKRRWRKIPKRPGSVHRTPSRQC

D(1A) dopamine receptor [3] = target: T2, D(1A) dopamine receptor (Homo sapiens, UniProt P21728); test: Displacement of [3H]SCH23390 from dopamine D1 receptor
Summary of the method: (§2)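 A primary screen at a single concentration was run first; compounds giving >80% inhibition of radioligand binding went on to full concentration–response curves to obtain IC50 (CEREP contract assay).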

D(1A) dopamine receptor [4] = target: T2, D(1A) dopamine receptor; test: Displacement of [3H]SCH23390 from dopamine D1 receptor at 10 uM; summary of the method: as §1
[5] = target: D(2) dopamine receptor (Homo sapiens) (UniProt P14416); test: Displacement of [3H]Methylspiperone from dopamine D2 receptor at 10 uM; summary of the method: as §1
[6] = target: T3, 5-hydroxytryptamine receptor 3A (Homo sapiens) (UniProt P46098); test: Displacement of [3H]BRL43694 from human recombinant 5HT3 receptor expressed in CHO cells at 10 uM after 60 mins by liquid scintillation counting; assay type: cell-based; summary of the method: as §1
T3 sequence (whole entry): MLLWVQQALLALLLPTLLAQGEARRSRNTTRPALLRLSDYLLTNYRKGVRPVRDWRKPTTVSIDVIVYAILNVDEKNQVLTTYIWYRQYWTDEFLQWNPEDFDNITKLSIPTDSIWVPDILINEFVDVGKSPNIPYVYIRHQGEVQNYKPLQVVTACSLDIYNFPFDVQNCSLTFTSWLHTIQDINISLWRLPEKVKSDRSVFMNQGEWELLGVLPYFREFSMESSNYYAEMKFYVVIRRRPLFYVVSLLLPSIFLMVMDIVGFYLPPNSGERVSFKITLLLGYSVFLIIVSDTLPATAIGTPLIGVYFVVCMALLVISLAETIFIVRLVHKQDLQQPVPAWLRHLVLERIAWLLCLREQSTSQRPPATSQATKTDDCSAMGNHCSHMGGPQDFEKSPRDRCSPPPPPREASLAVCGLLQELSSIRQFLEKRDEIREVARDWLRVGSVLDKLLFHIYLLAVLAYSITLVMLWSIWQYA

[7] = target: 5-hydroxytryptamine receptor 2B (Homo sapiens) (UniProt P41595); test: Displacement of [3H]Mesulergine from human recombinant 5HT2B receptor expressed in CHO cells at 10 uM after 30 mins by liquid scintillation counting; assay type: cell-based; summary of the method: as §1
Mus musculus [8] = test: Antidepressant activity in mouse assessed as decrease in immobility at 50 mg/kg, po administered 30 mins prior to testing by tail suspension test relative to vehicle control; assay type: functional; parameters: scale not given: the % may be the effect or the level left
Summary of the method: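 Oral doses of 10–50 mg/kg (three doses) were given once, 30 min before testing. Mice were hung by adhesive tape 1 cm from the tail tip, 75 cm above the tabletop. Immobility was recorded for 5 min, scored blind, 10–12 mice per group, against vehicle controls. One-way ANOVA with Scheffe post hoc test; p<0.05 significant.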

[9] = target: 5-hydroxytryptamine receptor 5A (Homo sapiens) (UniProt P47898); test: Displacement of [3H]LSD from 5HT5A receptor at 10 uM; summary of the method: as §1
Mus musculus [10] = test: Toxicity in mouse assessed as increase in locomotor activity at 50 mg/kg, po up to 5 mins relative to vehicle treated control; assay type: organism-based; parameters: dose 50 mg/kg, route oral; conditions: in vivo
Summary of the method: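 Mice were dosed orally at 50 mg/kg and 30 min later placed singly in new 35×35×35 cm plastic cages under dim light with sound attenuation. Activity was logged by a monitoring apparatus at intervals up to 30 min, and the 5 min point was analysed. Mean ± SEM; one-way ANOVA, Scheffe post hoc, versus control.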

[11] = target: Adrenergic receptor alpha-1 (Rattus norvegicus, UniProt P15823+P23944+P43140); test: Displacement of [3H]Prazosin from rat alpha1 adrenergic receptor after 60 mins by liquid scintillation counting; summary of the method: as §2
[12] = AUC (0 to infinity) in Sprague-Dawley rat at 10 mg/kg, po; assay type: ADME, organism-based; parameters: time infinity, dose 10 mg/kg, route oral; conditions: plasma
Summary of the method: (§3)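 Male SD rats, three per group, fasted overnight until 6 h post-dose, received a single oral dose of 10 mg/kg. Heparinized blood was drawn at 5, 15 and 30 min and at 1, 2, 4, 6, 8, 12 and 24 h. Plasma was frozen and analysed by LC/MS/MS for Cmax, Tmax, terminal t1/2 and AUC0-inf.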

[13] = Elimination half life in Sprague-Dawley rat at 10 mg/kg, po; assay type: ADME, organism-based; parameters: dose 10 mg/kg, route oral; conditions: in vivo, read-out: beta t1/2 (converted); summary of the method: as §3
[14] = Cmax in Sprague-Dawley rat at 10 mg/kg, po; assay type: ADME, organism-based; parameters: dose 10 mg/kg, route oral; conditions: in vivo; summary of the method: as §3
[15] = Elimination half life in Sprague-Dawley rat at 1 mg/kg, iv; assay type: ADME, organism-based; parameters: dose 1 mg/kg, route intravenous; conditions: in vivo, read-out: beta t1/2 (converted)
Summary of the method: (§4)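 Male SD rats, three per group, fasted overnight until 6 h after dosing, were given a single 1 mg/kg iv dose into the femoral vein. Blood was sampled at 5, 15 and 30 min and at 1, 2, 4 and 6 h. Plasma was stored frozen and assayed by LC/MS/MS.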

[16] = Tmax in Sprague-Dawley rat at 10 mg/kg, po; assay type: ADME, organism-based; parameters: dose 10 mg/kg, route oral; conditions: in vivo; summary of the method: as §3
[17] = Oral bioavailability in Sprague-Dawley rat at 10 mg/kg; assay type: ADME, organism-based; conditions: in vivo
Summary of the method: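 Bioavailability in male SD rats (n=3 per group, fasted overnight to 6 h post-dose) came from a 10 mg/kg oral dose and a 1 mg/kg iv dose via the femoral vein. Plasma drug levels over time were measured by LC/MS/MS.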

[18] = Cmax in Sprague-Dawley rat at 1 mg/kg, iv; assay type: ADME, organism-based; parameters: dose 1 mg/kg, route intravenous; conditions: in vivo; summary of the method: as §4
[19] = AUC (0 to infinity) in Sprague-Dawley rat at 1 mg/kg, iv; assay type: ADME, organism-based; parameters: time infinity, dose 1 mg/kg, route intravenous; conditions: plasma; summary of the method: as §4

T2 sequence (P21728 whole entry): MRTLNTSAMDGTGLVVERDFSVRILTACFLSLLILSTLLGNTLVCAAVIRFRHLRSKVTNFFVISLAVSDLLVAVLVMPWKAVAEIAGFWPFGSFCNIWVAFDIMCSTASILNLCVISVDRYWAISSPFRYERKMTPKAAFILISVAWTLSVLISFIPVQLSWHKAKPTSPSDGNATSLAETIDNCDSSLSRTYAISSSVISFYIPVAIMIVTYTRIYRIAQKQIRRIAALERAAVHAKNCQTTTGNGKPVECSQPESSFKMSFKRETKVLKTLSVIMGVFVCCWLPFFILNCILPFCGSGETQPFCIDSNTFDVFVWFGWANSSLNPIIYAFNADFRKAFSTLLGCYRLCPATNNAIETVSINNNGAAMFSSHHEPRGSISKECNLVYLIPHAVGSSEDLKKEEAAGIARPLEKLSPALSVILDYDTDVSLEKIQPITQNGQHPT
Sequence of 5-hydroxytryptamine receptor 5A (Homo sapiens) (P47898 whole entry): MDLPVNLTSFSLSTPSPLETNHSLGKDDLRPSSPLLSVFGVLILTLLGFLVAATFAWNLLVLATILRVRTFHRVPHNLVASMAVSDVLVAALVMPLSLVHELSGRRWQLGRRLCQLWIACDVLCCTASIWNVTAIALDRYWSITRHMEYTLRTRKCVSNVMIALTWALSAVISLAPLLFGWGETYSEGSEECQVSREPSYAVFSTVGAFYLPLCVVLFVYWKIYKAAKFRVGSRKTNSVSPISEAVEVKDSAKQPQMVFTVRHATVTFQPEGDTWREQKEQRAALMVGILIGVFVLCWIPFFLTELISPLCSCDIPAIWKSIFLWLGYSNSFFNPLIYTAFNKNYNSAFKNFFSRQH
Sequence of 5-hydroxytryptamine receptor 6 (Homo sapiens) (P50406 whole entry): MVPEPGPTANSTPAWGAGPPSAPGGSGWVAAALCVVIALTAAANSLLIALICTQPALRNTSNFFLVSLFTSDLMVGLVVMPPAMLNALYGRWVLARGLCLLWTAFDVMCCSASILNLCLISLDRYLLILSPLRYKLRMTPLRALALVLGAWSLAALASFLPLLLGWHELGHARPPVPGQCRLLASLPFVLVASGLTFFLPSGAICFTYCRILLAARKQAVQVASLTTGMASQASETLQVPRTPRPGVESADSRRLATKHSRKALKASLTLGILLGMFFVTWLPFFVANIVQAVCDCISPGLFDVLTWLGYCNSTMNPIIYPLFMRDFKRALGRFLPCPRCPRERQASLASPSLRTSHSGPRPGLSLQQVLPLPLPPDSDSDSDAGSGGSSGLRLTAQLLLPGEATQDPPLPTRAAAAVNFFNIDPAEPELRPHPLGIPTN
Sequence of 5-hydroxytryptamine receptor 2B (Homo sapiens) (P41595 whole entry): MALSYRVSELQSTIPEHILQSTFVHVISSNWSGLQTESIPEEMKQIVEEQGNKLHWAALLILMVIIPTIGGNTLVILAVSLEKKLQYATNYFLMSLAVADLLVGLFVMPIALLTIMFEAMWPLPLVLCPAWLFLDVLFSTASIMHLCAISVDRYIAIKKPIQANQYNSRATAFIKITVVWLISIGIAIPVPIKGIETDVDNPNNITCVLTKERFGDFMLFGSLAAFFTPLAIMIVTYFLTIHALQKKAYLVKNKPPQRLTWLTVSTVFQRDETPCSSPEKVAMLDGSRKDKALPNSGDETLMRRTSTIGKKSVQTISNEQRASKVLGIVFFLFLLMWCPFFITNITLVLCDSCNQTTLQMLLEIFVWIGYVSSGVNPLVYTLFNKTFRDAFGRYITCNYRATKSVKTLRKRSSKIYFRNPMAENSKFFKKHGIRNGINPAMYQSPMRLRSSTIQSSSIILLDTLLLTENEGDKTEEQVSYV
Sequence of D(2) dopamine receptor (Homo sapiens) (P14416 whole entry): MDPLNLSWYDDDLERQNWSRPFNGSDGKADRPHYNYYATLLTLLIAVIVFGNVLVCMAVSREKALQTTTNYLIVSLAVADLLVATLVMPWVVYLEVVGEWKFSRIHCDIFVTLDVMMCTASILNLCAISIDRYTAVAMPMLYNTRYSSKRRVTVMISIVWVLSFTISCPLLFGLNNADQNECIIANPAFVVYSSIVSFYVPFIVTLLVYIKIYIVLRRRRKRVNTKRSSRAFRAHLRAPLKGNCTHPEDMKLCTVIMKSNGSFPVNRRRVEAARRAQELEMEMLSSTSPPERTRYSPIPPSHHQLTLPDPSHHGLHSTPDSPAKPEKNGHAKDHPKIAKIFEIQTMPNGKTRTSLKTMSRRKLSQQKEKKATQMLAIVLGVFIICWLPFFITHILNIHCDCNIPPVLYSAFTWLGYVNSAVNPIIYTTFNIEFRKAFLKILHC

Compound | inhibition [1] [%] | inhibition [2] [%] | IC50 (D(1A) dopamine receptor [3]) [µM] | inhibition (D(1A) dopamine receptor [4]) [%] | inhibition [5] [%] | inhibition [6] [%] | inhibition [7] [%] | inhibition [9] [%] | IC50 [11] [µM] | AUC(0-inf) [12] [ng·h/mL] | half-life [13] [h] | Cmax [14] [ng/mL] | half-life [15] [h] | Tmax [16] [h] | bioavailability [17] [%] | Cmax [18] [ng/mL] | AUC(0-inf) [19] [ng·h/mL] | Activity (Mus musculus [8]) [%] | Activity (Mus musculus [10])
OC(CCN1CCC(O)(Cc2ccccc2)CC1)c1ccc(Cl)c(Cl)c1 (racemic) | 14.8 | 34.2 | – | 47.9 | 19.2 | 14.1 | 4.9 | 41.6 | 8 | 5440 | 2.9 | 897 | 2.3 | 0.7 | 44.1 | 750 | 1230 | 64 | Non-toxic
OC(CCN1CC=C(Cc2ccccc2)CC1)c1ccc(Cl)c(Cl)c1 (racemic) | 1.9 | 10.7 | – | 33.3 | 31.4 | 25.1 | 33.5 | – | – | – | – | – | – | – | – | – | – | 35 | Non-toxic
COc1ccc2cc(C(O)CCN3CC=C(Cc4ccccc4)CC3)ccc2c1Cl (racemic) | -0.9 | 57.8 | – | 27.1 | -0.5 | 0.5 | – | – | – | – | – | – | – | – | – | – | – | 57 | Non-toxic

Further lines, with some results ahead:

inhibition [1] [%] | inhibition [2] [%] | IC50 (D(1A) dopamine receptor [3]) [µM] | inhibition (D(1A) dopamine receptor [4]) [%] | inhibition [5] [%] | inhibition [6] [%] | inhibition [7] [%] | inhibition [9] [%] | IC50 [11] [µM] | AUC(0-inf) [12] [ng·h/mL] | half-life [13] [h] | Cmax [14] [ng/mL] | half-life [15] [h] | Tmax [16] [h] | bioavailability [17] [%] | Cmax [18] [ng/mL] | AUC(0-inf) [19] [ng·h/mL] | Compound | Activity (Mus musculus [8]) [%] | Activity (Mus musculus [10])
53.7 | 31.2 | 9.65 | 85.6 | 10.8 | 10.6 | 6.1 | 0.2 | – | – | – | – | – | – | – | – | – | OC(CCN1CC=C(Cc2ccccc2)CC1)c1cc2ccccc2s1 (racemic) | 34 | Non-toxic
16.8 | 4.3 | – | 35.6 | 4.3 | 8.3 | 14.5 | 33.5 | – | 5720 | 3.5 | 923 | 2.5 | 0.5 | 55.8 | 653 | 1020 | OC(CCN1CC=C(Cc2ccccc2)CC1)c1csc2ccccc12 (racemic) | 64 | Non-toxic
